Holding throughout (type): functional
What all share (conditions): read-out: MEC

Test [1] relates to Staphylococcus aureus. The test can be described thus: Antimicrobial activity against Staphylococcus aureus after 16 hrs by microtiter plate assay. The essentials:
(§1)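 Broth microdilution in YPAD medium (1% yeast extract, 2% peptone, 2% dextrose, 40 μg/mL adenine). Wells were scored visually after 16 h. Clear wells were plated on YPAD agar for 16 h at room temperature; regrowth meant bacteriostatic, none meant bactericidal.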

Test [2] deals with Staphylococcus epidermidis. As to the kind of experiment: Antimicrobial activity against Staphylococcus epidermidis after 16 hrs by microtiter plate assay. The essentials:
as §1

The test system of test [3] is Salmonella enterica. The test can be described thus: Antimicrobial activity against Salmonella enterica after 16 hrs by microtiter plate assay. The essentials: as §1
Test [4] deals with Shigella sonnei. The test can be described thus: Antimicrobial activity against Shigella sonnei after 16 hrs by microtiter plate assay by microtiter plate assay. The gist of the method: as §1
Test [5] has as its system Escherichia coli. As to the kind of experiment: Antimicrobial activity against Escherichia coli after 16 hrs by microtiter plate assay. The essentials: as §1
In test [6] the test system is Klebsiella aerogenes. The test can be described thus: Antimicrobial activity against Enterobacter aerogenes after 16 hrs by microtiter plate assay. The gist of the method:
as §1

Test [7] concerns Listeria monocytogenes. As to the kind of experiment: Antimicrobial activity against Listeria monocytogenes after 16 hrs by microtiter plate assay. The gist of the method: as §1
Test [8] deals with Enterococcus. The test can be described thus: Antimicrobial activity against Enterococcus after 16 hrs by microtiter plate assay. The gist of the method: as §1

For `C=C(C)CC[C@H](Cc1c(O)cc(O)c2c1O[C@H](c1ccc(O)cc1O)CC2=O)C(=C)C` [REMANGIFLAVANONE B], the minimal effective concentration in test [1] was determined as 1.8 µg/mL; in test [2], 1.8 µg/mL; in test [3] it was 125 µg/mL; in test [4], 125 µg/mL; in test [5], 125 µg/mL; in test [6] it was 125 µg/mL. The minimal effective concentration in test [7] amounted to 1.8 µg/mL; in test [8], 7.5 µg/mL.

As to `C=C(C)CC[C@H](Cc1c(O)cc(O)c2c1O[C@H](c1ccc(O)cc1)CC2=O)C(=C)C` [REMANGIFLAVANONE A], the minimal effective concentration in test [1] turned out to be 3.75 µg/mL; in test [2], 1.8 µg/mL; in test [3] it was 125 µg/mL; in test [4], 125 µg/mL; in test [5] it was 125 µg/mL; in test [6] it was 125 µg/mL. Moreover, the minimal effective concentration was determined as 125 µg/mL in test [7] and 7.5 µg/mL in test [8].

The values are drawn from ChEMBL document CHEMBL1155564, “New antimicrobial flavanones from Physena madagascariensis” (2000).
